Reference: ChEMBL document CHEMBL1133447, “Inhibition of protein synthesis by didemnins: cell potency and SAR” (J Med Chem, 2000)
Starred links: 1 amine or outer side, 2 acyl side, 3 side chain; linkers in the order of their positions; H or OH if unused. Positions of bridges follow the written chain, without caps; N, C: chain ends. Non-standard residues stand in square brackets, D forms with d. Residues, ends and D or L forms follow the SMILES beside them. ξ: configuration not given here. *: point of attachment. X1 = CC[C@H](C)[C@@H](N[*:1])[C@@H](O)CC(=O)O[C@H](C(=O)[C@H](C)C(=O)[*:2])C(C)C; Benzoyl(4-benzoyl) = O=C(c1ccccc1)c1ccc(C(=O)*)cc1; X2 = CC[C@H](C)[C@@H](N[*:1])[C@@H](O)CC(=O)[*:2]; Propanoyl(3-(4-MeO-Ph)) = COc1ccc(CCC(=O)*)cc1; NMeY = CN[C@@H](Cc1ccc(O)cc1)C(=O)O; NMeL = CN[C@@H](CC(C)C)C(=O)O; dHica = CC(C)C[C@@H](O)C(=O)O; dNMeL = CN[C@H](CC(C)C)C(=O)O; pGlu = O=C1CC[C@@H](C(=O)O)N1; NMeV = CN[C@H](C(=O)O)C(C)C; Hiv = CC(C)[C@H](O)C(=O)O; NMeA = CN[C@@H](C)C(=O)O; Lac = C[C@H](O)C(=O)O; OBn = c1ccc(CO*)cc1; Ahx = NCCCCCC(=O)O; ξP = O=C(O)C1CCCN1; βAla = NCCC(=O)O

Species on record: Oryctolagus cuniculus
Test: In vitro inhibition of protein synthesis in tobacco mosaic virus mRNA-encoded proteins in rabbit reticulocyte lysate
Format: functional
Method in brief: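 Cell-free translation in rabbit reticulocyte lysate programmed with tobacco mosaic virus mRNA. Protein synthesis was measured as [³⁵S]methionine incorporation into the encoded proteins across a range of inhibitor concentrations, and IC50 was derived from the concentration dependence.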

Molecule | IC50 [µM]
COc1ccc(C[C@@H](C(=O)NCCNC(=O)[C@H](CC(C)C)N(C)C(=O)[C@@H]2CCCN2C(=O)[C@H](C)O)N(C)C(=O)C2CCCN2C(=O)[C@H](CC(C)C)NC(=O)[C@@H](C)NC(=O)OCc2ccccc2)cc1 (stereo not given in full) | 275
COc1ccc(C[C@@H](C(=O)O[C@H](C)[C@H](NC(=O)[C@@H](CC(C)C)N(C)C(=O)[C@@H]2CCCN2C(=O)[C@H](C)O)C(=O)N2CCCCNC(=O)[C@H](C)C(=O)[C@H](C(C)C)OC(=O)C[C@H](O)[C@H]2CC(C)C)N(C)C(C)=O)cc1 | > 1000
CC[C@H](C)[C@H]1NC(=O)[C@@H](NC(=O)[C@@H](CC(C)C)N(C)C(=O)[C@@H]2CCCN2C(=O)[C@H](C)OC(C)=O)[C@@H](C)OC(=O)[C@H](Cc2ccc(OC)cc2)N(C)C(=O)[C@@H]2CCCN2C(=O)[C@H](CC(C)C)NC(=O)[C@@H](C)C(=O)[C@H](C(C)C)OC(=O)C[C@@H]1OC(C)=O | 10
CSCC[C@H](N)C(=O)N[C@@H](CCC(=O)O)C(=O)N[C@@H](Cc1c[nH]cn1)C(=O)N[C@@H](Cc1ccccc1)C(=O)N[C@@H](CCCN=C(N)N)C(=O)N[C@@H](Cc1c[nH]c2ccccc12)C(=O)NCC(=O)O | 4
CC[C@H](C)[C@H]1NC(=O)[C@@H](NC(=O)[C@@H](CC(C)C)N(C)C(=O)[C@@H]2CCCN2C(=O)[C@H](C)O)[C@@H](C)OC(=O)[C@@H]2CCc3ccccc3N2C(=O)[C@@H]2CCCN2C(=O)[C@H](CC(C)C)NC(=O)[C@@H](C)C(=O)[C@H](C(C)C)OC(=O)C[C@@H]1O | 2.7
COc1ccc(C[C@H]2C(=O)O[C@H](C)[C@H](NC(=O)[C@@H](CC(C)C)N(C)C(=O)[C@@H]3CCCN3C(=O)[C@H](C)O)C(=O)N[C@H](C(C)C)[C@@H](O)CC(=O)O[C@@H](C(C)C)C(=O)[C@H](C)C(=O)N[C@@H](CC(C)C)C(=O)N3CCC[C@H]3C(=O)N2C)cc1 | 3
COc1ccc(C[C@H]2C(=O)O[C@H](C)[C@H](NC(=O)[C@@H](CC(C)C)N(C)C(=O)C3CCCN3C(=O)[C@H](C)O)C(=O)N[C@H](C(C)C)[C@@H](O)CC(=O)O[C@@H](C(C)C)C(=O)[C@H](C)C(=O)N[C@@H](CC(C)C)C(=O)N3CCCC3C(=O)N2C)cc1 (stereo not given in full) | 1
COc1ccc(C[C@H]2C(=O)N[C@@H](C)C(=O)N(C)[C@H]3Cc4ccc(cc4)Oc4cc(ccc4OC)C[C@@H](C(=O)N[C@H](C)C(=O)N[C@@H](C)C(=O)N2C)N(C)C3=O)cc1 | 0.05
CC[C@H](C)[C@H]1NC(=O)[C@@H](NC(=O)[C@@H](CC(C)C)N(C)C(=O)C2CCCN2)[C@@H](C)OC(=O)[C@H](Cc2ccc(OC)cc2)N(C)C(=O)C2CCCN2C(=O)[C@H](CC(C)C)NC(=O)[C@@H](C)C(=O)[C@H](C(C)C)OC(=O)C[C@@H]1O (stereo not given in full) | 4.3
CC[C@H](C)[C@H]1NC(=O)[C@@H](NC(=O)[C@@H](CC(C)C)N(C)C(=O)C2C=CCN2C(=O)OC(C)(C)C)[C@@H](C)OC(=O)[C@H](Cc2ccc(OC)cc2)N(C)C(=O)C2CCCN2C(=O)[C@H](CC(C)C)NC(=O)[C@@H](C)C(=O)[C@H](C(C)C)OC(=O)C[C@@H]1O (stereo not given in full) | 5.3
CC[C@H](C)[C@H]1NC(=O)[C@@H](NC(=O)[C@@H](CC(C)C)N(C)C(=O)C2CCCN2C(=O)[C@H](C)O)[C@@H](C)OC(=O)[C@H](CC(C)C)N(C)C(=O)C2CCCN2C(=O)[C@H](CC(C)C)NC(=O)[C@@H](C)C(=O)[C@H](C(C)C)OC(=O)C[C@@H]1O (stereo not given in full) | 9
C=CCOC(=O)N[C@@H](CC(C)C)C(=O)N1CCC[C@H]1C(=O)N(C)[C@@H](Cc1ccc(OC)cc1)C(=O)O[C@H](C)[C@H](NC(=O)[C@@H](CC(C)C)N(C)C(=O)[C@@H]1CCCN1C(=O)[C@H](C)O)C(=O)OCC[Si](C)(C)C | 112
CC[C@H](C)[C@H]1NC(=O)[C@@H](NC(=O)[C@@H](CC(C)C)N(C)C(=O)C2C=CCN2)[C@@H](C)OC(=O)[C@H](Cc2ccc(OC)cc2)N(C)C(=O)C2CCCN2C(=O)[C@H](CC(C)C)NC(=O)[C@@H](C)C(=O)[C@H](C(C)C)OC(=O)C[C@@H]1O (stereo not given in full) | 4.3
CC[C@H](C)[C@H]1NC(=O)[C@@H](NC(=O)[C@@H](CC(C)C)N(C)C(=O)C2CCCN2C(=O)[C@H](C)O)[C@@H](C)OC(=O)[C@H](Cc2ccccc2)N(C)C(=O)C2CCCN2C(=O)[C@H](CC(C)C)NC(=O)[C@@H](C)C(=O)[C@H](C(C)C)OC(=O)C[C@@H]1O (stereo not given in full) | 2.5
CC[C@H](C)[C@H]1NC(=O)[C@@H](NC(=O)[C@@H](CC(C)C)NC)[C@@H](C)OC(=O)[C@H](Cc2ccc(OC)cc2)N(C)C(=O)C2CCCN2C(=O)[C@H](CC(C)C)NC(=O)[C@@H](C)C(=O)[C@H](C(C)C)OC(=O)C[C@@H]1O (stereo not given in full) | 5.4
CC(=O)O[C@H](C)[C@H](NC(=O)[C@H](CC(C)C)N(C)C(=O)[C@@H]1CCCN1C(=O)[C@H](C)O)C(=O)OCc1ccccc1 (H-[Lac]P[NMeL]T(Ac)-OBn) | 276
COc1ccc(CCC(=O)O[C@H](C)[C@H](NC(=O)[C@H](CC(C)C)N(C)C(=O)[C@@H]2CCCN2C(=O)[C@H](C)O)C(=O)OCc2ccccc2)cc1 (H-[Lac]P[NMeL]T(Propanoyl(3-(4-MeO-Ph)))-OBn) | 405
CC[C@H](C)[C@H]1NC(=O)[C@@H](NC(=O)[C@@H](CC(C)C)N(C)C(=O)[C@@H]2CCCN2C(=O)[C@H](C)O)[C@@H](C)OC(=O)[C@H](Cc2ccc(OC)cc2)N(C)C(=O)[C@@H]2CCCN2C(=O)[C@H](CC(C)C)NC(=O)[C@H](C(C)C)OC(=O)C[C@@H]1O (H-[Lac]P[dNMeL]T[X2][Hiv]LP[NMeY](Me); ester 4-C) | 1.3
CC[C@H](C)[C@@H]1NC(=O)[C@@H]2CCCN2C(=O)[C@@H](CC(C)C)OC(=O)CCNC(=O)[C@H](C)N(C)C(=O)[C@H](C(C)C)N(C)C1=O (cyclo(I[NMeV][NMeA][βAla][dHica]P)) | > 1000
CC[C@H](C)[C@H]1NC(=O)[C@@H](NC(=O)[C@@H](CC(C)C)N(C)C(=O)CCCCCNC(=O)c2ccc(C(=O)c3ccccc3)cc2)[C@@H](C)OC(=O)[C@H](Cc2ccc(OC)cc2)N(C)C(=O)C2CCCN2C(=O)[C@H](CC(C)C)NC(=O)[C@@H](C)C(=O)[C@H](C(C)C)OC(=O)C[C@@H]1O (stereo not given in full) ({Benzoyl(4-benzoyl)-Ahx}-[dNMeL]T[X1]L[ξP][NMeY](Me); ester 2-C) | 24
CC[C@H](C)[C@H]1NC(=O)[C@@H](NC(=O)[C@@H](CC(C)C)N(C)C(=O)CNC(=O)c2ccc(C(=O)c3ccccc3)cc2)[C@@H](C)OC(=O)[C@H](Cc2ccc(OC)cc2)N(C)C(=O)C2CCCN2C(=O)[C@H](CC(C)C)NC(=O)[C@@H](C)C(=O)[C@H](C(C)C)OC(=O)C[C@@H]1O (stereo not given in full) ({Benzoyl(4-benzoyl)}-G[dNMeL]T[X1]L[ξP][NMeY](Me); ester 3-C) | 4.5
CC[C@H](C)[C@H]1NC(=O)[C@@H](NC(=O)[C@@H](CC(C)C)N(C)C(=O)c2ccc(C(=O)c3ccccc3)cc2)[C@@H](C)OC(=O)[C@H](Cc2ccc(OC)cc2)N(C)C(=O)C2CCCN2C(=O)[C@H](CC(C)C)NC(=O)[C@@H](C)C(=O)[C@H](C(C)C)OC(=O)C[C@@H]1O (stereo not given in full) ({Benzoyl(4-benzoyl)}-[dNMeL]T[X1]L[ξP][NMeY](Me); ester 2-C) | 4
O=C(O)C1=CC(=C(c2ccc(O)c(C(=O)O)c2)c2ccc(O)c(C(=O)O)c2)C=CC1=O [AURINTRICARBOXYLIC ACID] | 10
C=C(NC(=O)C(=C)NC(=O)c1ccc2c(n1)-c1coc(n1)C(=C)NC(=O)C(=C)NC(=O)c1nc(oc1C)C(=C)NC(=O)C(C(C)(C)O)NC(=O)C(=C)NC(=O)c1nc(oc1C)/C(=C/C)NC(=O)C(C(C)O)NC(=O)c1csc-2n1)C(N)=O (stereo not given) [BERNINAMYCIN] | 600
COc1ccc(C[C@H]2C(=O)N[C@@H](C)C(=O)N(C)[C@@H]3C(=O)N(C)[C@@H](Cc4ccc(O)c(c4)Oc4ccc(cc4)[C@@H]3O)C(=O)N[C@@H](C)C(=O)N[C@@H](C)C(=O)N2C)cc1 [BOUVARDIN] | 0.1
C[C@@H]1C[C@@H]([C@H](O)CC2CC(=O)NC(=O)C2)C(=O)[C@@H](C)C1 [CYCLOHEXIMIDE] | 5
CC[C@H](C)[C@H](NC(=O)[C@H](Cc1ccccc1)NC(=O)[C@H](C)NC(=O)[C@H](CC(=O)O)NC(=O)[C@H](CCCCN)NC(=O)[C@H](CO)NC(=O)[C@@H]1CCCN1C(=O)[C@@H]1CCC(=O)N1)C(=O)NCC(=O)N[C@@H](CC(C)C)C(=O)N[C@@H](CCSC)C(N)=O [ELEDOISIN] ([pGlu]PSKDAFIGLM-NH2) | 500
CC(=O)O[C@H]1C[C@@]2(C)[C@@H](C[C@@H](O)[C@H]3[C@@]4(C)CC[C@@H](O)[C@@H](C)[C@@H]4CC[C@@]32C)/C1=C(\CCC=C(C)C)C(=O)O [FUSIDIC ACID] | 400
C/C1=C\[C@H](C)C[C@H](C)OC(=O)C[C@H](c2ccc(O)cc2)NC(=O)[C@@H](Cc2c(Br)[nH]c3ccccc23)N(C)C(=O)[C@H](C)NC(=O)[C@@H](C)C1 [JASPAMIDE] | > 500
H-ELNFTPNWGT-NH2 | > 1000
